# Data from ChEMBL document CHEMBL1221407, “Anthraquinone, cyclopentanone, and naphthoquinone derivatives from the sea fan-derived fungi Fusarium spp. PSU-F14 and PSU-F135” (J Nat Prod, 2010).
# Calls of active or inactive are those of the source. The calls are words filed in the database; no cut-off is given here.
# What was measured:
# [1] = tested on: KB; assay: Cytotoxicity against human KB cells; type: functional, cell-based
# Procedure, shortened: (§1)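 KB (oral human carcinoma) and MCF-7 (human breast cancer) cells; resazurin microplate assay.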
# [2] = tested on: Vero; assay: Cytotoxicity against african green monkey Vero cells; type: cell-based, Chlorocebus sabaeus
# Procedure, shortened: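 Vero cells (African green monkey kidney fibroblasts), noncancerous; run in triplicate by the method of Hunt and co-workers.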
# [3] = tested on: Cryptococcus neoformans; assay: Antimicrobial activity against Cryptococcus neoformans by colorimetric broth microdilution test; type: functional
# Procedure, shortened: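 Colorimetric broth microdilution run to CLSI M27-A2 (reference broth dilution method for yeasts) and Drummond and Waigh.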
# [4] = tested on: MCF7; assay: Cytotoxicity against human MCF7 cells; type: functional, cell-based; procedure, shortened: as §1
# [5] = tested on: Mycobacterium tuberculosis; assay: Antimycobacterial activity against Mycobacterium tuberculosis H37Ra by green fluorescent protein-based fluorescent assay; type: functional
# [6] = tested on: Plasmodium falciparum; assay: Antimalarial activity against multidrug-resistant Plasmodium falciparum K1 by microculture radioisotope technique; type: functional, organism-based
# [7] = tested on: Nannizzia gypsea; assay: Antimicrobial activity against Microsporum gypseum by colorimetric broth microdilution test; type: functional
# Procedure, shortened: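 Colorimetric broth microdilution run to CLSI M38-A (broth dilution method for filamentous fungi) and Drummond and Waigh.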
# [8] = Homo sapiens, KB, read-out: IC50
# [9] = Chlorocebus sabaeus, Vero, read-out: IC50
# [10] = Plasmodium falciparum, K1, read-out: IC50
Compound,"IC50 [1, 8] [µM]","IC50 [2, 9] [µM]",MIC [3] [µM],IC50 [4] [µM],MIC [5],IC50 [6],MIC [7] [µM],IC50 ([2]; vero),"IC50 [6, 10] [µM]",IC50 ([1]; kb)
Cc1c2ccncc2c(C)c2c1[nH]c1ccccc12 [ELLIPTECINE],1.1,4.47,–,–,–,–,–,–,–,–
COC1=CC(=O)c2c(O)c3c(c(O)c2C1=O)CC(C)(O)OC3 (stereo not given) [FUSARUBIN],14,79,> 200,9.8,inactive,Not Active,> 200,–,–,–
NNC(=O)c1ccncc1 [ISONIAZID],–,–,–,–,0.17 µM,–,–,–,–,–
COc1cc(O)c2c(c1O)[C@@H](O)[C@@H](CC(C)=O)[C@@H](CO)C2=O [FUSARNAPHTHOQUINONE A],130,–,–,22,inactive,Not Active,–,Not Active,–,–
COC1=CC(=O)c2c(O)c(C)c(CC(C)=O)c(O)c2C1=O [JAVANICIN],5.7,170,–,13,inactive,–,–,–,12,–
COC1=CC(=O)c2c(O)c3c(c(O)c2C1=O)C[C@](C)(O)[C@H](O)[C@H]3O [BOSTRYCIN],0.9,4.2,–,2.7,inactive,–,–,–,9.8,–
COC1=CC(=O)c2c(O)c3c(c(O)c2C1=O)C=C(C)OC3 [ANHYDROFUSARUBIN],2,58,–,0.9,87 µM,–,–,–,14,–
C[C@H]1[C@@H](O)O[C@@H]2O[C@@]3(C)CC[C@H]4[C@H](C)CC[C@@H]1[C@@]24OO3 [ARTENIMOL],–,–,–,–,–,–,–,–,0.004,–
COC1=CC(=O)c2c(cc3c(c2O)C[C@@H](O)[C@@](C)(O)C3)C1=O [NIGROSPORIN B],88,29,–,5.4,41 µM,–,–,–,13,–
COc1cccc2c1C(=O)c1c(O)c3c(c(O)c1C2=O)C[C@@](O)(C(=O)CO)C[C@@H]3O[C@H]1C[C@H](N)[C@H](O)[C@H](C)O1 [DOXORUBICIN],0.33,–,–,2.18,–,–,–,–,–,–
COc1cc(O)c2c(c1O)[C@H](O)[C@H]1C[C@](C)(O)[C@H](O)[C@@H](O)[C@@H]1C2=O [9ALPHA-HYDROXYHALOROSELLINIA A],49,54,–,6.2,39 µM,–,–,–,25,–
COc1cc(O)c2c(c1O)C(=O)c1cc(C)ccc1C2=O [AUSTROCORTIRUBIN],–,–,–,6.3,inactive,Not Active,–,Not Active,–,Not Active
CO[C@@H]1CC(=O)c2c(O)c(C)c3cc(C)oc3c2[C@@H]1O [FUSARNAPHTHOQUINONE B],–,–,> 200,–,–,–,> 200,–,–,–
COc1cc(O)c2c(c1O)[C@H](O)[C@H]1C[C@](C)(O)[C@H](O)C[C@@H]1C2=O,19,57,–,15,inactive,Not Active,–,–,–,–
